One may read the EC50 as the concentration that produces a half-maximal response.

For one experiment, the species on record is Homo sapiens. Description: Thrombopoietin efficacy in human bone marrow cultures was reported. The class given is functional.
A short description of experiment [1]: Compound was evaluated for the expression of luciferase activity in BAF3/TPO-Rluc cell line. The note with it: Homo sapiens, BAF-3/TPO-Rluc. The class given is functional, cell-based. An outline of the steps: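 BAF3/TPO-Rluc cells at (1 × 10⁵)/mL, starved of IL-3 overnight, in growth medium with 0.5% v/v FBS and 30 µM ZnCl₂. Incubated with compound (0.32% DMSO final) or rhuTPO for 3 h at 37 °C, 5% CO₂. Luciferase activity read on a luminometer; each point is the mean of triplicate assays.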

As to `O=C(O)c1ccc(N/C(S)=N/N=C/c2cccc(-c3cccc(C(F)(F)F)c3)c2O)cc1`, the TPO(max) in the experiment listed under Homo sapiens turned out to be 100%.

On to `Cc1ccc(-c2cccc(/C=N/N=C(\S)Nc3cccc(C(=O)O)c3)c2O)cc1C`, for which the TPO(max) in the experiment listed under Homo sapiens was 90%.

The molecule `Cc1cc(Cl)ccc1/N=C(\S)N/N=C/c1cc(Cl)cc(Cl)c1O` displayed an EC50 in experiment [1] of 5600 nM. In addition, the TPO(max) in the experiment filed under Homo sapiens came out at 30%.

Molecule `O=S(=O)(O)c1ccc(N/C(S)=N/N=C/c2cc(Cl)cc(Cl)c2O)cc1` gave an EC50 in experiment [1] of 260 nM. Further, the TPO(max) in the experiment filed under Homo sapiens came to 29%.

For `Cc1ccc(-n2[nH]c(C)c(/N=N/c3c(O)cc(S(=O)(=O)O)c4ccccc34)c2=O)cc1C`, the EC50 in experiment [1] was determined as 40 nM. In the experiment listed under Homo sapiens, this molecule displayed a TPO(max) of 100%.

`O=C(O)c1ccc(N/C(S)=N/N=C/c2cc(Cl)cc(Cl)c2O)cc1` came in with an EC50 in experiment [1] of 350 nM. This molecule also showed a TPO(max) in the experiment listed under Homo sapiens of 30%.

These data come from ChEMBL document CHEMBL1135970, “Identification of a pharmacophore for thrombopoietic activity of small, non-peptidyl molecules. 1. Discovery and optimization of salicylaldehyde thiosemicarbazone thrombopoietin mimics” (J Med Chem, 2002).
